The record followed here is ChEMBL document CHEMBL1165965, “Synthesis and structure-activity relationships of 1,2,3,4-tetrahydropyrido[2,3-b]pyrazines as potent and selective inhibitors of the anaplastic lymphoma kinase” (Bioorg Med Chem, 2010).

Test [1] concerns the target T1, Cyclin-dependent kinase 11A (Homo sapiens) (UniProt Q9UQ88).
T1 sequence (whole entry): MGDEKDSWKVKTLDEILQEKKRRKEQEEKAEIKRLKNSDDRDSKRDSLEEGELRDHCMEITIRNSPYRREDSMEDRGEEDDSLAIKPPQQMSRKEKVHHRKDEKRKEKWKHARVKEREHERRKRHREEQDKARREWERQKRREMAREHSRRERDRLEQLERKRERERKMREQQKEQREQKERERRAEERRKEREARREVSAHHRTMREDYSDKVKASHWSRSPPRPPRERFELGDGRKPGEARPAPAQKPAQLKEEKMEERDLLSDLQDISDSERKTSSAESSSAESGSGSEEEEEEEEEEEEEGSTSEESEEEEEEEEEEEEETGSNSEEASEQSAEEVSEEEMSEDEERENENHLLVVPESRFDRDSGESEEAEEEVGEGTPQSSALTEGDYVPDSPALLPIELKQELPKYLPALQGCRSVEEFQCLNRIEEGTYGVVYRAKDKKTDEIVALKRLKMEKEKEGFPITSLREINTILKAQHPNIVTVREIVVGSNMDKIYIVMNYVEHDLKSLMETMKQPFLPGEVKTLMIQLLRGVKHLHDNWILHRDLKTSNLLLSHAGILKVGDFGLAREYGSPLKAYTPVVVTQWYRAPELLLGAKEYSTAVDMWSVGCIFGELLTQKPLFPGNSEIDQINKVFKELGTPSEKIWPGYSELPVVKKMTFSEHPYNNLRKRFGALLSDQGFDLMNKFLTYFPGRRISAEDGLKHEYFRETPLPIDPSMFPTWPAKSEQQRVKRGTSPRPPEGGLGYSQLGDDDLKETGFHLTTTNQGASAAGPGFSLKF
The test is described as follows: Inhibition of CDC2L2 at 1 uM.

The target of test [2] is T2, Serine/threonine-protein kinase TAO1 (Homo sapiens) (UniProt Q7L7X3).
T2 sequence (whole entry): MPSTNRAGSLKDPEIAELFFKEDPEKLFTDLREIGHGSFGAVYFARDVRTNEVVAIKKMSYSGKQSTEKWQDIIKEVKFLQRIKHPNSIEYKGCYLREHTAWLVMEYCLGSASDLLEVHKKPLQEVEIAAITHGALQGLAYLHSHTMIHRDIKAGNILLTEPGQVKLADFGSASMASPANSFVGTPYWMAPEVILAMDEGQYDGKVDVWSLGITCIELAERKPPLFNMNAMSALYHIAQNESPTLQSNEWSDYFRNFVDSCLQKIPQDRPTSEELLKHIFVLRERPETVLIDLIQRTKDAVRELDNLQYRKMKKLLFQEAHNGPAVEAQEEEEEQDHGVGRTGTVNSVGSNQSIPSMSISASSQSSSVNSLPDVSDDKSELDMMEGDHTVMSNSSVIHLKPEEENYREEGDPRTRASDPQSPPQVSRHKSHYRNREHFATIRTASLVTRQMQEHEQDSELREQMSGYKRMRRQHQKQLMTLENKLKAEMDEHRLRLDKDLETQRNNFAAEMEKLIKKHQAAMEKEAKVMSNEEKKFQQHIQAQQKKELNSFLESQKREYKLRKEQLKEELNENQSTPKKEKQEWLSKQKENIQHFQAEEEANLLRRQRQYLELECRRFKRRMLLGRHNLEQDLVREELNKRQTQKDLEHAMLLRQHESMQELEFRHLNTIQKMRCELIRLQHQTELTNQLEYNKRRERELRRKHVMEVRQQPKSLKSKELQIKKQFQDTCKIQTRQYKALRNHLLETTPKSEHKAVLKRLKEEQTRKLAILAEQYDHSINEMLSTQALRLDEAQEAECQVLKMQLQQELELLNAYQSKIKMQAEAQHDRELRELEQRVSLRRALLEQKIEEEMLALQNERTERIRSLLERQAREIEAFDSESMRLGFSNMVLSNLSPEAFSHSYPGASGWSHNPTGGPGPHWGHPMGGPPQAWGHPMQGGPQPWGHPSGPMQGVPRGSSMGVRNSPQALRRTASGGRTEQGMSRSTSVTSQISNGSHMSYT
The test can be described thus: Inhibition of TAOK1 at 1 uM.

The target of test [3] is T3, Cyclin-dependent kinase-like 5 (Homo sapiens) (UniProt O76039).
T3 sequence (whole entry): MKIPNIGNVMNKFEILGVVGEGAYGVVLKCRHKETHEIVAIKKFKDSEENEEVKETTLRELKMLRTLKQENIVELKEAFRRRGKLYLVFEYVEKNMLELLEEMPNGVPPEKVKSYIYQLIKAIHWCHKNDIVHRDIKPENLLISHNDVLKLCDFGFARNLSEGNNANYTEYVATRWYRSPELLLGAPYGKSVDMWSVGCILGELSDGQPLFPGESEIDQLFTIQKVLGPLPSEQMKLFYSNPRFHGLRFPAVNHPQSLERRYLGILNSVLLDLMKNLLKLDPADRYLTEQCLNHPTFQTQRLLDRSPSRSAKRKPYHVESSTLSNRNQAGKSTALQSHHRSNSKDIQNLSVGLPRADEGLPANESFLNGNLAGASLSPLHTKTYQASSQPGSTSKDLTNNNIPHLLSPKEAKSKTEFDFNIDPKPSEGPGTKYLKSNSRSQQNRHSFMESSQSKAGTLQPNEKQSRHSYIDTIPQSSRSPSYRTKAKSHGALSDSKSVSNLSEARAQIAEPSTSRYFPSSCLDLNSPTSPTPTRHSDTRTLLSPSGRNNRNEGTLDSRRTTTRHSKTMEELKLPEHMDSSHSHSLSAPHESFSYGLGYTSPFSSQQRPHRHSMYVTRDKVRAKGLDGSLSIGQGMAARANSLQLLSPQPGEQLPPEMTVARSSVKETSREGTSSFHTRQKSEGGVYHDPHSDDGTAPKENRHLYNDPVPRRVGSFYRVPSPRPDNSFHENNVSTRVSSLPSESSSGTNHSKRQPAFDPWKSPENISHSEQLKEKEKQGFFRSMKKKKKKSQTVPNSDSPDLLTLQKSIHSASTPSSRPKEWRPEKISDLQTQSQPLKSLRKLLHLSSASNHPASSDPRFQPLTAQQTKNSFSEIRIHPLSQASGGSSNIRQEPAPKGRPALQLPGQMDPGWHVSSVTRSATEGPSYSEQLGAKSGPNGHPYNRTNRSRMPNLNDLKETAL
The test is described as follows: Inhibition of CDKL5 at 1 uM.

The target of test [4] is Death-associated protein kinase 3 (Homo sapiens) (UniProt O43293). The test can be described thus: Inhibition of DAPK3 at 1 uM. In outline:
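Single-concentration screen using Ambit Bioscience KINOMEscan technology across a panel of 250–400 kinases. Per-kinase inhibition from this screen was summarized as S(90), the fraction of kinases inhibited by more than 90%.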

Chain of Death-associated protein kinase 3 (Homo sapiens) (O43293 whole entry, looked up): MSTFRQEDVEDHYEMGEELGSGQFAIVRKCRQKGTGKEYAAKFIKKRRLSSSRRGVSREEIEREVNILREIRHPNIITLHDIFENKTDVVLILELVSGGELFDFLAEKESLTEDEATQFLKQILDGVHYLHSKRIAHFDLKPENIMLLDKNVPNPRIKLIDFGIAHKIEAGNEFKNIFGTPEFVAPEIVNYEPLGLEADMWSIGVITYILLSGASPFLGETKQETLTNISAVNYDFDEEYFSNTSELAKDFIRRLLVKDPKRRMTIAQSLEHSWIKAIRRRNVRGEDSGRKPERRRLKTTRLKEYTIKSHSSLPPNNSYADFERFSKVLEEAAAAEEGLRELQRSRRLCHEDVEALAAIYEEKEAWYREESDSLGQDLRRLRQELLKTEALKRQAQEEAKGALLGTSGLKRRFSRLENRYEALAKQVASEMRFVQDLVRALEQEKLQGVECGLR

Take `FC(F)(F)c1ccc(Cl)cc1CN1CCNc2ncc(-c3ccnc(N4CCNCC4)c3)cc21`: the inhibition in test [1], in test [2], in test [3] and in test [4] was < 50% throughout.

On to `CN1CCN(c2ccc(-c3cnc4c(c3)N(Cc3cc(Cl)ccc3Cl)CCN4)cn2)CC1`, for which the inhibition in test [1], in test [2], in test [3] and in test [4] was < 50% throughout.

As for `COC1CCN(C(=O)c2ccc(-c3cnc4c(c3)N(Cc3cc(Cl)ccc3C(F)(F)F)CCN4)cc2)CC1`, in test [4], the inhibition was < 50%.

On to `O=C(c1ccc(-c2cnc3c(c2)N(Cc2cc(Cl)ccc2C(F)(F)F)CCN3)cc1)N1CCCCC1`, for which the inhibition in test [4] is < 50%.

As for `O=C(O)c1ccc(-c2cnc3c(c2)N(Cc2cc(Cl)ccc2C(F)(F)F)CCN3)cc1`, the inhibition in test [4] was < 50%.

Regarding `CN1CCN(c2ccc(-c3cnc4c(c3)N(Cc3cc(F)ccc3F)CCN4)cn2)CC1`, the inhibition in test [1], in test [2], in test [3] and in test [4] was < 50% throughout.

For the compound `O=C(c1ccc(-c2cnc3c(c2)N(Cc2cc(Cl)ccc2C(F)(F)F)CCN3)cc1)N1CCC(N2CCCC2)CC1`, the inhibition in test [4] is < 50%.

On to `CN1CCN(c2ccc(-c3cnc4c(c3)N(Cc3c(F)ccc(F)c3Cl)CCN4)cn2)CC1`, for which the inhibition in test [1], in test [2], in test [3] and in test [4] was < 50% throughout.

Consider `CC(=O)N1CCN(c2cc(-c3cnc4c(c3)N(Cc3cc(Cl)ccc3C(F)(F)F)CCN4)ccn2)CC1`, for which the inhibition in test [1], in test [2], in test [3] and in test [4] was < 50% each time.

As for `CN1CCN(c2ccc(-c3cnc4c(c3)N(Cc3cc(Cl)ccc3C(F)(F)F)CCN4)cn2)CC1`, the inhibition in test [1], in test [2], in test [3] and in test [4] was < 50% each time.

As a reminder, the inhibition is the change of the read-out against control, counted positive when it falls. A lower inhibition goes with a weak effect.
